The EternaBench riboswitch data

Tested on: MS2 coat protein
Assay: apparent Kd, MS2 coat protein; higher = weaker binding; RNA-MaP array; FMN 200 µM where present
Outline: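 Stalled E. coli RNA polymerase transcribed each design on Illumina sequencing-chip clusters. The clusters were titrated with SNAP-549-labelled MS2 coat protein, starting at 0.7 or 1.5 nM and doubling up to 3 µM, first without ligand and then with constant ligand, in 100 mM Tris-HCl pH 7.5, 80 mM KCl, 4 mM MgCl2, BSA, DTT, yeast tRNA and Tween-20. Green signal was normalised to red-channel RNA signal and to the control-cluster median Fmax. The apparent Kd is the median of filtered binding-curve fits made for each cluster.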

[1] = designed as: OFF switch for flavin mononucleotide, no ligand
[2] = ligand present: flavin mononucleotide, designed as: OFF switch for flavin mononucleotide
[3] = designed as: ON switch for flavin mononucleotide, no ligand
[4] = ligand present: flavin mononucleotide, designed as: ON switch for flavin mononucleotide

Q: How did the “apparent Kd” value [1] turn out when “CCGGAUAUGCAGGAUAUCGUAUCGGAGACGAUACGAGAAGGGUAUACAUGAGGAUCACCCAUGUGUCCUACCGG” was run?
A: The value was 26.4 nM.

Q: What about the “apparent Kd” value [2] of the same sequence?
A: Its value is 32.1 nM.

Q: What does the source list for “ACAUGAGGAUCACCCAUGUAAUGAUGGGUACUAUAUUAUUCGUAGGAUAUCGUUGUUAGUUUGUUCGAGAAGGACGUUUGCCUU”?
A: apparent Kd [1]: 1220 nM; apparent Kd [2]: 1200 nM

Q: With “GCCUCACAUGAGGAUCACCCAUGUCAGGAUAUCUAAGGCGAGGUGCAGGCACUUCGUGAGAGAAGGGACGUCAA” as the sequence, how does the “apparent Kd” value [1] read?
A: The value was 21.4 nM.

Q: What about the “apparent Kd” value [2] of the same sequence?
A: The value was 49.8 nM.

Q: With “AUACAUGAGGAUCACCCAUGUAAUUAAUUAAUUAAUAAGAUCUAGGAUAUCAGCUCGAUUAGAGCUGAGAAGGAGAUCACAUGU” as the sequence, how does the “apparent Kd” value [3] read?
A: The value was 24.2 nM.

Q: What about the “apparent Kd” value [4] of the same sequence?
A: The value was 14.6 nM.

Q: How did the “apparent Kd” value [3] turn out when “CGACGUUGGGAGAAGGAGUAAAAUACAUGAGGAUCACCCAUGUCAGGUGCUAGGAUAUCCUCGCGUGGCAGGGUCGGCCCGUGU” was run?
A: Its value is 97.2 nM.

Q: What about the “apparent Kd” value [4] of the same sequence?
A: The value was 32.7 nM.

Q: For “AGUGUCAUCGAGAAGGCCUCAACAUGAGGAUCACCCAUGUUGCAAAAUGGGAGGAUAUCAAAACUACAGCUACGUUUCGUAGCA”, which “apparent Kd” value [3] is on record?
A: The value was 69.1 nM.

Q: And the “apparent Kd” value [4]?
A: The value was 9.44 nM.

Q: For “GUGAAGUAAGGAUAUACAUGAGGAUCACCCAUGUGGAGGAAGGUGAUGGGAGUAGGUAGUAGAAGGUACGAGGA”, which “apparent Kd” value [1] is on record?
A: Its value is 140 nM.

Q: And the “apparent Kd” value [2]?
A: The value was 128 nM.

Q: Which results are given for “GCGGCUAGUGCAGGAUAUCGGCGCGUGUAGUGCCGAGAAGGGCACAUGAGGAUCACCCAUGUGAUCAAUCACUGCUAAGGCCGC”?
A: apparent Kd [1]: 5.26 nM; apparent Kd [2]: 5.4 nM

Q: Which results are given for “UGAGCCUCGUGAGGAUAUACAUGAGGAUCACCCAUGUAAUAAAGUGAACGGAGGAAACUCCGAAUGUAGAAGGCACGAGGCUUA”?
A: apparent Kd [1]: 18.7 nM; apparent Kd [2]: 146 nM

Q: With “GUUGUUUGAGGAUAUACAUGAGGAUCACCCAUGUGUGUCCAUACGCGUGAGUCUUCGUGUAGAAGGCGGGCGGC” as the sequence, how does the “apparent Kd” value [1] read?
A: The value was 13.7 nM.

Q: What about the “apparent Kd” value [2] of the same sequence?
A: Its value is 14.7 nM.

Q: For “GGAUAUAUUACAUGAGGAUCACCCAUGUCAGAAAGGGUAAUCAGAAGGUACUAUUAGAGAAAGAGUAAGGAUAUGAUUAUAUCC”, which “apparent Kd” value [3] is on record?
A: Its value is 630 nM.

Q: And the “apparent Kd” value [4]?
A: The value was 147 nM.

Q: Which results are given for “GCACUUACGUUAGGAUAUGGAUCGGAAAACGAUCCAGAAGGAAUAUGGGAACAUGAGGAUCACCCAUGUUCCUCAGACAAGUGC”?
A: apparent Kd [3]: 67.7 nM; apparent Kd [4]: 35.1 nM

Q: With “UGUAUGUAGGAGAAGGAGGACUUCAUGAGGAUCACCCAUGUGUUAGGACUUAGGAUAUCUGACGACAUGAGGAUCACCCAUGUG” as the sequence, how does the “apparent Kd” value [3] read?
A: The value was 537 nM.

Q: And the “apparent Kd” value [4]?
A: Its value is 355 nM.

Q: What does the source list for “AUUUCCAGAGGAUAUGCGAGGGUGUACCUCUAACAGCGCAAACAUGAGGAUCACCCAUGUAGAAGGCUGAUCAU”?
A: apparent Kd [1]: 56.5 nM; apparent Kd [2]: 54.8 nM

Q: Which “apparent Kd” value [3] does the source give for “UUGGACGUCGUAGGAUAUGUAGGAUAUGCCUACAUGAGGAUCACCCAUGUUGACAUGGAAGAAGGACAGAAGGACGAUGUCCAU” here?
A: The value was 108 nM.

Q: What about the “apparent Kd” value [4] of the same sequence?
A: Its value is 6.64 nM.

Q: How did the “apparent Kd” value [3] turn out when “CGUAAGAUGCAGAAGGUGUUAGCUAGAGCUACGACAUGAGGAUCACCCAUGUACUAGAAACAGUACAAGGAUAUGCAUCUUACC” was run?
A: Its value is 18.8 nM.

Q: And the “apparent Kd” value [4]?
A: Its value is 6.58 nM.

Q: How did the “apparent Kd” value [3] turn out when “UAAAUCUUGUAAGGAUAUACACGAGAUUCAAGUGUAGAAGGUACUUACAUGAGGAUCACCCAUGUAUACAUGGAUAAUAUAUAU” was run?
A: The value was 206 nM.

Q: And the “apparent Kd” value [4]?
A: The value was 32.2 nM.

Q: “GUAGCUAUCGGAGGAUAUUCAUACUGGAAACGGACAUGAGGAUCACCCAUGUGGCGAAAGCCUUGGGAGAAGGCUGAUAGCUAC” was tested. Which “apparent Kd” value [3] did it give?
A: The value was 139 nM.

Q: What about the “apparent Kd” value [4] of the same sequence?
A: The value was 7.72 nM.

Q: “AGUACUCAAAGAGUACGCAUACGCACAUGAGGAUCACCCAUGUAGGAUAUGCUACUCAAAGAGUAGUAGAAGGACAUAUACCUC” was tested. Which “apparent Kd” value [1] did it give?
A: Its value is 4.31 nM.

Q: What about the “apparent Kd” value [2] of the same sequence?
A: The value was 4.46 nM.

Q: How did the “apparent Kd” value [1] turn out when “UUCUUUCCUCAUGUACAUGAGGAACAUGAGGAUCACCCAUGUAGAAGGAUUUCCAUUAAAUUAAAAUAGGAUAUACAUAUAUUU” was run?
A: The value was 18.6 nM.

Q: What about the “apparent Kd” value [2] of the same sequence?
A: The value was 16.7 nM.

Q: For “AGGAAGUGAGGAUAUGCAGCAGCUAGUGGACGCUAGCGCAUGUAGAAGGCACAUGAGGAUCACCCAUGUUUAAA”, which “apparent Kd” value [1] is on record?
A: The value was 32.1 nM.

Q: What about the “apparent Kd” value [2] of the same sequence?
A: The value was 36.2 nM.

Q: What does the source list for “AGUUGUUCAGGAUAUGAUGAAUAUUACAUGAGGAUCACCCAUGUAGAUCCUGAAUAUGAAUCAGAAGGGAAUAUUU”?
A: apparent Kd [1]: 15.3 nM; apparent Kd [2]: 32.5 nM

Q: For “AAUAACAGAGGAUAUACUGUUUUAUGUAUUUAUUAUUUUGAACAUGAGGAUCACCCAUGUAGAAGGCUGAUUGA”, which “apparent Kd” value [1] is on record?
A: The value was 35.6 nM.

Q: And the “apparent Kd” value [2]?
A: Its value is 31.6 nM.

Q: How did the “apparent Kd” value [3] turn out when “GGUACCAUCACAGGAUAUGCUUUUCUUUGGGAAGCAGAAGGGUGUAACAUGAGGAUCACCCAUGUGGUGCCAGGGCGCGAGCCC” was run?
A: The value was 205 nM.

Q: And the “apparent Kd” value [4]?
A: The value was 15.4 nM.

Q: Which results are given for “UCCUCGAUGUAGAAGGCCGCGUCCGGCUCACGCGGAGGAUAUACAUGAGGAUCACCCAUGUGUCUGUGCCUUAUAUGGUACGGA”?
A: apparent Kd [1]: 111 nM; apparent Kd [2]: 10.5 nM

Q: For “CCACGUCACAUUAACAUGAGGAUCACCCAUGUCUCUAGACAUGAGGAUAUGGAUCCUAAUUGGAUCCAGAAGGCAUGGACGUGG”, which “apparent Kd” value [3] is on record?
A: Its value is 1420 nM.

Q: And the “apparent Kd” value [4]?
A: Its value is 138 nM.

Q: For “AGCUAAAACGAAGGAUAUACAAACAUGAGGAUCACCCAUGUAUACAUGAUUUAUUGUGAUCACAUGUAGAAGGUCGUACUAACA”, which “apparent Kd” value [3] is on record?
A: Its value is 958 nM.

Q: And the “apparent Kd” value [4]?
A: Its value is 225 nM.

Q: Which results are given for “CCGGAAAUAGAGGAUAUCGUACUGGAUACAGUACGAGAAGGCUAUACAUGAGGAUCACCCAUGUGUCCUACCGG”?
A: apparent Kd [1]: 16.9 nM; apparent Kd [2]: 36 nM

Q: What does the source list for “CUGGGCCAGGAGAAGGGCUAGAGUGUGAUAUAUUUGCCCGCGAGCACAUGAGGAUCACCCAUGUAGCAGGAUAUCCAAGCCGGU”?
A: apparent Kd [1]: 8.38 nM; apparent Kd [2]: 15.8 nM

Q: With “AAAAAACAUGAGGAUCACCCAUGUGAGGAUAUGCUAAAAAAAUCCGCAUGAAAAAAUAGCAGAAGGCACAUAAA” as the sequence, how does the “apparent Kd” value [1] read?
A: The value was 32.9 nM.

Q: What about the “apparent Kd” value [2] of the same sequence?
A: The value was 106 nM.

Q: For “AUCUGCUCGUCAGGAUAUACGUCACUGCGUCAGCAGUGUGGUAAGAUCACAUGAGGAUCACCCAUGUAGAAGGGACGAGCUGAU”, which “apparent Kd” value [1] is on record?
A: Its value is 12.9 nM.

Q: What about the “apparent Kd” value [2] of the same sequence?
A: Its value is 268 nM.

Q: Which “apparent Kd” value [1] does the source give for “GGUAUACUGCAGGAUAUUAGCUGAGAUAUCCGCUGAGAAGGGCAGACAUGAGGAUCACCCAUGUACCGAGUAGU” here?
A: Its value is 31.9 nM.

Q: And the “apparent Kd” value [2]?
A: Its value is 18.8 nM.

Q: Which results are given for “UGAGGACAUGAGGAUCACCCAUGUAAGGAUAUGCGGAGAGAUUGGAGAGGUCGAGGAGGCAGAAGGUACAGGAC”?
A: apparent Kd [1]: 143 nM; apparent Kd [2]: 74.7 nM

Q: Which results are given for “UCAUAUAUACAAGGAUAUCAAUGAUUUAUAGAUCCUACAUGAGGAUCACCCAUGUUUUUAUAUUUUGAGAAGGUGUAGUGUCUU”?
A: apparent Kd [3]: 214 nM; apparent Kd [4]: 333 nM

Q: With “AAAAAACAUGAGGAUCACCCAUGUCAAAAGACAUGAGGAUAUGUACAGACUUCGGUCUGUACAGAAGGCAUGAAAA” as the sequence, how does the “apparent Kd” value [3] read?
A: Its value is 489 nM.

Q: What about the “apparent Kd” value [4] of the same sequence?
A: The value was 43.6 nM.

Q: What does the source list for “GCCAUGCUGGUGACGGAUAACACAUGAGGAUCACCCAUGUACAGAAGGCGGAAUUAGCGUAGGACCGAGGAUAUGUACGUGAGG”?
A: apparent Kd [1]: 89.5 nM; apparent Kd [2]: 26.4 nM

Q: Which results are given for “AGUGCGUAUGUGAGGAUAUGCUGGUCCUUGGAUCGGCAGAAGGCACAUGAGGAUCACCCAUGUGGUGUCGUACU”?
A: apparent Kd [1]: 381 nM; apparent Kd [2]: 20 nM

Q: Which “apparent Kd” value [3] does the source give for “GUGCAUACGUGAGGAUAUGUAUUAGAUAGUGGUACAGAAGGCAUGUCUGAUGACAUGAGGAUCACCCAUGUUGGCACAAUGCGC” here?
A: Its value is 51.5 nM.

Q: And the “apparent Kd” value [4]?
A: The value was 30.2 nM.

Q: Which results are given for “UCGCUGCGAGGAUAUACAUGAGGAUCACCCAUGUACGGGUCCGGGUCUUUGUCUAUUGGUAGAAGGCGCAGUGA”?
A: apparent Kd [1]: 55.7 nM; apparent Kd [2]: 175 nM

Q: Which results are given for “AAUUGACACGUAGGAUAUCGAACUAUUUUAACACGAGAAGGACGUACAUGAGGAUCACCCAUGUUUAAUGGUGUAGAUAAGUUG”?
A: apparent Kd [1]: 70.9 nM; apparent Kd [2]: 188 nM

Q: Which results are given for “UUAAUUAUACAAGGAUAUCUAAUGGACUUACGACAAACAUGAGGAUCACCCAUGUAAAUAUAUAAAGAGAAGGUGUAUUUUCAG”?
A: apparent Kd [3]: 73.5 nM; apparent Kd [4]: 41.5 nM

Q: With “GGAUAGGACAGAGGAUAUACGUGCUAGAGAUACUAGCAAAAUUUCCUCACAUGAGGAUCACCCAUGUAGAAGGCUGUCCGAUCG” as the sequence, how does the “apparent Kd” value [1] read?
A: The value was 14.6 nM.

Q: And the “apparent Kd” value [2]?
A: Its value is 323 nM.
